One data set concerns RSV. The settings on record: cited from earlier work.
Data set [1] deals with RSV-A Memphis 37b. The data set can be described thus: RSV challenge study: viral load in nasal wash by RT-qPCR. To be noted: for AUC VL from baseline through day 12 / Reduction in AUC VL vs placebo: 5 mg BID nebulized; for AUC VL from baseline through day 12 / Peak VL / Time to nondetectability (or <1 log) of RSV RNA / VL at 2.5 d (peak at placebo) after first dose / VL slope: baseline to 24 h after first dose / VL slope: baseline to 48 h after first dose: LS mean (SD). The format is in vivo, human. In a few lines:
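Nasal washes collected twice daily were assayed for RSV RNA by RT-qPCR (Simplexa) and expressed as log10 PFUe/mL. ITT-I was defined as PCR-positive just before dosing, or positive on at least two later occasions. Nebulized 5 mg or placebo was given every 12 h for 5 days, starting about 12 h after detection or on day 6. Viral load AUC, peak and time to nondetectability were analysed by a mixed-effects model and t test.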
For orientation: Quantitative PCR measures a nucleic acid by following its amplification.

The nature of data set [2]: Plasma pharmacokinetics after repeated nebulized dosing. The format is in vivo, human. In a few lines:
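Healthy adults aged 18–55 received 5 mg nebulized by facemask every 12 h for 5 days (10 doses), with the first dose either in the morning (schedule A) or the evening (schedule B). Serial plasma samples were assayed by LC–MS/MS after liquid–liquid extraction, using a D4-labelled internal standard (LLOQ 0.1 ng/mL; range 0.1–100 ng/mL). Tmax was timed from the end of inhalation, and values are geometric means of both schedules.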

The nature of data set [3]: RSV challenge study: safety. It counts as in vivo, human. In a few lines: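 This was a randomized, single-blind, placebo-controlled study in healthy adults inoculated intranasally on day 0 and held in quarantine for 15 days. They received 5 mg or placebo by nebulizer and facemask every 12 h for 5 days. The ITT population comprised those inoculated who received at least one dose. Adverse events (counted as subjects reporting them), laboratory values, vital signs, ECG and spirometry were recorded through day 28 (±3 days).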

Data set [4] relates to RSV-A Memphis 37b. The data set can be described thus: RSV challenge study: symptom score and mucous weight. The format is in vivo, human. The settings on record: for AUC of mucous weight from baseline through day 12 / AUC of symptom score from baseline through day 12: LS mean (SD). In a few lines:
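Volunteers with low serum neutralizing titres were challenged with RSV-A Memphis 37b. Dosing with 5 mg or placebo by nebulizer every 12 h for 5 days began about 12 h after RT-qPCR detection or on the morning of day 6, whichever came first. Symptoms were self-recorded in diaries three times daily, and mucus was weighed daily from used facial tissues. AUCs were computed and group means compared by t test in the ITT-I population.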

Several values for one entry are separate records, joined by “and”; a condition that tells them apart may be missing. Identical values can stand only once. Bounds are passed on as bounds.

As a reminder, the AUC is the area under the concentration-time curve, a measure of exposure. Higher therefore signals more exposure. By Cmax is commonly meant the maximum level reached in the sampled fluid or tissue. One may read the half-life as the time needed for the level to fall by half in the phase considered.

With `CS(=O)(=O)CCCn1c(Cn2c(=O)n(CC(F)(F)F)c3ccncc32)cc2cc(Cl)ccc21` [JNJ-53718678], the “AUC reduction of viral load in RSV challenge study” value in the data set on RSV is listed as 41%–53%.

In the case of `Cc1cnc(N2CC3(CCOCC3)C2)c(C(=O)Nc2ccc(C(=O)N3CCc4cc(C(=O)Nc5c(C)cccc5F)sc4-c4ccccc43)cc2)c1` [PC786, N-(2-fluoro-6-methylphenyl)-6-(4-(5-methyl-2-(7-oxa-2-azaspiro [3.5]nonan-2-yl)nicotinamido)benzoyl)-5,6-dihydro-4H-benzo[b]thieno[2,3-d]azepine-2-carboxamide], the “AUC VL from baseline through day 12” value in the data set with RSV-A Memphis 37b [1] (ITT-I (n = 22)) was 274.1 log10 PFUe/mL × h and 274.1 (234.42) log10 PFUe/mL × h. Further, in the data set with RSV-A Memphis 37b [1] (ITT-I), the “Reduction in AUC VL vs placebo” value was determined as 32.57%, the “Peak VL” value is listed as 3.4 (1.76) log10 PFUe/mL, the “Time to nondetectability (or <1 log) of RSV RNA” value is given as 4.6 (3.75) d and the “VL at 2.5 d (peak at placebo) after first dose” value is listed as 2.0 (1.82) log10 PFUe/mL. Further, in the data set with RSV-A Memphis 37b [1] (ITT-I), the “VL slope: baseline to 24 h after first dose” value was 0.8 (1.89) log10 PFUe/mL/24 h and the “VL slope: baseline to 48 h after first dose” value is 0.6 (1.52) log10 PFUe/mL/48 h. The “AUC VL from baseline through day 12” value in the data set on RSV-A Memphis 37b [1] (ITT-IS (n = 19, post hoc)) is 325.8 (199.19) log10 PFUe/mL × h. In addition, in the data set with RSV-A Memphis 37b [1] (ITT-IS), the “Reduction in AUC VL vs placebo” value was 34% and 34.25%; the “Peak VL” value is recorded as 3.7 (1.30) log10 PFUe/mL; the “Time to nondetectability (or <1 log) of RSV RNA” value was 4.9 (4.13) d; the “VL at 2.5 d (peak at placebo) after first dose” value is on record as 2.3 (1.66) log10 PFUe/mL. Further, in the data set on RSV-A Memphis 37b [1] (ITT-IS), the “VL slope: baseline to 24 h after first dose” value was 0.7 (1.50) log10 PFUe/mL/24 h and the “VL slope: baseline to 48 h after first dose” value is 0.6 (1.45) log10 PFUe/mL/48 h. In data set [2] (5 mg BID), the “Time at which steady state was reached” value is not above 4 days. Besides, in data set [2] (human, inhaled, 5 mg), the exposure (AUC) was 11.7 ng·h/mL. This compound gave a Cmax in data set [2] (human, inhaled, 5 mg, Mean plasma Cmax, 5 mg BID nebulized) of 1.5 ng/mL. Further, the half-life in data set [2] (human, inhaled, 5 mg, t½, apparent terminal half-life, geometric mean (CV%)) is 12.1 h. The Tmax in data set [2] (repeated 5 mg BID, median (range), after end of inhalation) is 0.542 (0.383–2.08) h. Also, in data set [3] (ITT (n = 28), 5 mg BID), the “Conjunctivitis attributed to study drug, subjects” value is given as 0 No. (%); the “FEV1 decreased attributed to study drug, subjects” value is given as 0 No. (%); the “Headache attributed to study drug, events” value was 1 No. of Events; the “Headache attributed to study drug, subjects” value was 1 (3.6) No. (%). Further, in data set [3] (ITT (n = 28), 5 mg BID), the “No. of subjects with AEs attributed to study drug” value is 1 (3.6) No. (%) and the “Photophobia attributed to study drug, subjects” value is 0 No. (%). The “No. of subjects with AEs (TEAEs)” value in data set [3] (ITT (n = 28), 5 mg BID, first dose to day 28) was 12 No. (%) and 12 (42.9) No. (%). For the same compound, in data set [3] (nebulized 5 mg BID for 5 days), the “Serious adverse events, deaths, other significant AEs” value is reported as “no serious adverse events”. Further, in data set [3] (nebulized 5 mg BID for 5 days, healthy subjects inoculated with RSV), the Tolerability entry is on record as “well tolerated”. For the same compound, in the data set on RSV-A Memphis 37b [4] (ITT-I), the “AUC of mucous weight from baseline through day 12” value was 11.8 (22.99) g × No. of days and the “AUC of symptom score from baseline through day 12” value is 192.3 (244.97) score × h. Besides, the “Mean AUC of mucous weight lower than placebo” value in the data set with RSV-A Memphis 37b [4] (ITT-I, P = .1095) worked out at 38%. The “AUC of total symptom score lower than placebo” value in the data set on RSV-A Memphis 37b [4] (ITT-I, not statistically significant) is 29%. Further, in the data set with RSV-A Memphis 37b [4] (ITT-IS), the “AUC of mucous weight from baseline through day 12” value is given as 12.7 (24.69) g × No. of days and the “AUC of symptom score from baseline through day 12” value is given as 221.2 (252.05) score × h. For the same compound, the “Reduction of mean AUC of mucous weight vs placebo” value in the data set with RSV-A Memphis 37b [4] (ITT-IS, P = .0126) came out at 46%.
